Assay results from ChEMBL document CHEMBL5705888, “Substrate specificity and inhibitors of LRRK2, a protein kinase mutated in Parkinson's disease” (Biochem J, 2009).

How the values were obtained:
[1] = biological target: T1, Serine/threonine-protein kinase Sgk1 (Homo sapiens) (UniProt O00141); assay: Inhibition of SGK1 (unknown origin) at 1 uM incubated for 30 mins in presence of [gamma-33P]ATP by multidrop micro reagent based assay relative to control; values are per cent of control
T1 sequence (whole entry): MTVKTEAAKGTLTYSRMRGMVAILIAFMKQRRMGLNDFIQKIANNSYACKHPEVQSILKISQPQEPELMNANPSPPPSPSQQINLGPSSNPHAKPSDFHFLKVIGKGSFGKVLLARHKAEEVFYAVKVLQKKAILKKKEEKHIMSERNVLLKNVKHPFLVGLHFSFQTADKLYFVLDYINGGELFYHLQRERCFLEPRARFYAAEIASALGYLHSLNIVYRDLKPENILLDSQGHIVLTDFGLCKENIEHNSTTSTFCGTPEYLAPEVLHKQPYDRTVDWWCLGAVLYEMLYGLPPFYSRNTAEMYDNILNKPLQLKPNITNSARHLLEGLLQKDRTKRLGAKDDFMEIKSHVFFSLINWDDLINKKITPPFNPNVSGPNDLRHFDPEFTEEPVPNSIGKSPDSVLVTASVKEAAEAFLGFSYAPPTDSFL

Homo sapiens [2] = species on record: Homo sapiens; assay: Inhibition of CDK2/cyclin A (unknown origin) at 1 uM incubated for 30 mins in presence of [gamma-33P]ATP by multidrop micro reagent based assay relative to control; values are per cent of control
[3] = tested on: Leucine-rich repeat serine/threonine-protein kinase 2 (Homo sapiens), Q5S007 [G2019S]; assay: Inhibition of LRRK2 G2019S mutant (unknown origin) at 10 uM incubated for 30 mins in presence of [gamma-33P]ATP by multidrop micro reagent based assay relative to control
[4] = biological target: T2, Dual specificity protein kinase TTK (Homo sapiens) (UniProt P33981); assay: Inhibition of TTK (unknown origin) at 10 uM incubated for 30 mins in presence of [gamma-33P]ATP by multidrop micro reagent based assay relative to control
T2 sequence (whole entry): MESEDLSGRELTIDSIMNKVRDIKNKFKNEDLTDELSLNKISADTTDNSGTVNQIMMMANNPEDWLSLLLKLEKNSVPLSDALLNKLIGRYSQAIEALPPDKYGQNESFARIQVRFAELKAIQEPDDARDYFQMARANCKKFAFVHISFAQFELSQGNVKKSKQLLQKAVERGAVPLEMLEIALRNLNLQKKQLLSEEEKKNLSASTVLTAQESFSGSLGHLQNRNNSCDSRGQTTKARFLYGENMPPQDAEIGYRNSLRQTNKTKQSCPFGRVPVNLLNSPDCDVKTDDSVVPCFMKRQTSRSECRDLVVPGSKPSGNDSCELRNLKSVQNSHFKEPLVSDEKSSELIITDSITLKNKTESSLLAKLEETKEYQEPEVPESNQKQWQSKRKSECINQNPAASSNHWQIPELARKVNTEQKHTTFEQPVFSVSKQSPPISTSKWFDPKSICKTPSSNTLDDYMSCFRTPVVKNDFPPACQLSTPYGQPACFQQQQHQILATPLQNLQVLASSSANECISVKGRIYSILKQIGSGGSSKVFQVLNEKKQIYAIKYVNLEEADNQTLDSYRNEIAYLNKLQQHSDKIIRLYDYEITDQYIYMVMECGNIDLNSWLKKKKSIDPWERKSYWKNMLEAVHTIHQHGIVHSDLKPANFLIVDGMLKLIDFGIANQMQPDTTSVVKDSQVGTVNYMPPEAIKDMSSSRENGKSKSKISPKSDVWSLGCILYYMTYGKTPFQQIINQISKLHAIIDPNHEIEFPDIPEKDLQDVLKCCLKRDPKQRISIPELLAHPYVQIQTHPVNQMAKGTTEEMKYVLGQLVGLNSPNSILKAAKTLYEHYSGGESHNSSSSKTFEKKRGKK
How it was run: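 Single-concentration screen across a panel of 85 protein kinases. Activity is expressed as a percentage of control incubations run without inhibitor.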

Homo sapiens [5] = species on record: Homo sapiens; assay: Residual activity of VEGFR (unknown origin) at 10 uM incubated for 30 mins in presence of [gamma-33P]ATP by multidrop micro reagent based assay relative to control
[6] = biological target: Serine/threonine-protein kinase PAK 6 (Homo sapiens) (UniProt Q9NQU5); assay: Inhibition of PAK6 (unknown origin) at 10 uM incubated for 30 mins in presence of [gamma-33P]ATP by multidrop micro reagent based assay relative to control; values are per cent of control
[7] = biological target: T3, Protein kinase C zeta type (Homo sapiens) (UniProt Q05513); assay: Inhibition of PKCzeta (unknown origin) at 10 uM incubated for 30 mins in presence of [gamma-33P]ATP by multidrop micro reagent based assay relative to control; values are per cent of control
T3 sequence (whole entry): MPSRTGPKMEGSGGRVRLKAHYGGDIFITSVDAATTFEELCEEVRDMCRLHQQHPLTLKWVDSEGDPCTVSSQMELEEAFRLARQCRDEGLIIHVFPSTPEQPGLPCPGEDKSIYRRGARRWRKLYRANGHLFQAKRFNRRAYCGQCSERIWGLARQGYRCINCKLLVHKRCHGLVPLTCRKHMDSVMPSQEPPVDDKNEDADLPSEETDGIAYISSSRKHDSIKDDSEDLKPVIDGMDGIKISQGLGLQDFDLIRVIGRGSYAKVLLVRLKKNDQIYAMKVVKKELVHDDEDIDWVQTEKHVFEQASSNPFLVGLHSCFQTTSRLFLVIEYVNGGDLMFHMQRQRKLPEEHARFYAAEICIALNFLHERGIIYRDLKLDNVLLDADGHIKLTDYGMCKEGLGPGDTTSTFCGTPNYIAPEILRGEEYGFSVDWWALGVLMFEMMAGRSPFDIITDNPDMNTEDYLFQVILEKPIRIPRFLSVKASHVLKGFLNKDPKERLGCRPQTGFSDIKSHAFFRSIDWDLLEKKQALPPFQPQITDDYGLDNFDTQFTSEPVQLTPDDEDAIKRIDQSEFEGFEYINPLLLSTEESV

Chain of Leucine-rich repeat serine/threonine-protein kinase 2 (Homo sapiens), Q5S007 [G2019S] (Q5S007 whole entry G2019S): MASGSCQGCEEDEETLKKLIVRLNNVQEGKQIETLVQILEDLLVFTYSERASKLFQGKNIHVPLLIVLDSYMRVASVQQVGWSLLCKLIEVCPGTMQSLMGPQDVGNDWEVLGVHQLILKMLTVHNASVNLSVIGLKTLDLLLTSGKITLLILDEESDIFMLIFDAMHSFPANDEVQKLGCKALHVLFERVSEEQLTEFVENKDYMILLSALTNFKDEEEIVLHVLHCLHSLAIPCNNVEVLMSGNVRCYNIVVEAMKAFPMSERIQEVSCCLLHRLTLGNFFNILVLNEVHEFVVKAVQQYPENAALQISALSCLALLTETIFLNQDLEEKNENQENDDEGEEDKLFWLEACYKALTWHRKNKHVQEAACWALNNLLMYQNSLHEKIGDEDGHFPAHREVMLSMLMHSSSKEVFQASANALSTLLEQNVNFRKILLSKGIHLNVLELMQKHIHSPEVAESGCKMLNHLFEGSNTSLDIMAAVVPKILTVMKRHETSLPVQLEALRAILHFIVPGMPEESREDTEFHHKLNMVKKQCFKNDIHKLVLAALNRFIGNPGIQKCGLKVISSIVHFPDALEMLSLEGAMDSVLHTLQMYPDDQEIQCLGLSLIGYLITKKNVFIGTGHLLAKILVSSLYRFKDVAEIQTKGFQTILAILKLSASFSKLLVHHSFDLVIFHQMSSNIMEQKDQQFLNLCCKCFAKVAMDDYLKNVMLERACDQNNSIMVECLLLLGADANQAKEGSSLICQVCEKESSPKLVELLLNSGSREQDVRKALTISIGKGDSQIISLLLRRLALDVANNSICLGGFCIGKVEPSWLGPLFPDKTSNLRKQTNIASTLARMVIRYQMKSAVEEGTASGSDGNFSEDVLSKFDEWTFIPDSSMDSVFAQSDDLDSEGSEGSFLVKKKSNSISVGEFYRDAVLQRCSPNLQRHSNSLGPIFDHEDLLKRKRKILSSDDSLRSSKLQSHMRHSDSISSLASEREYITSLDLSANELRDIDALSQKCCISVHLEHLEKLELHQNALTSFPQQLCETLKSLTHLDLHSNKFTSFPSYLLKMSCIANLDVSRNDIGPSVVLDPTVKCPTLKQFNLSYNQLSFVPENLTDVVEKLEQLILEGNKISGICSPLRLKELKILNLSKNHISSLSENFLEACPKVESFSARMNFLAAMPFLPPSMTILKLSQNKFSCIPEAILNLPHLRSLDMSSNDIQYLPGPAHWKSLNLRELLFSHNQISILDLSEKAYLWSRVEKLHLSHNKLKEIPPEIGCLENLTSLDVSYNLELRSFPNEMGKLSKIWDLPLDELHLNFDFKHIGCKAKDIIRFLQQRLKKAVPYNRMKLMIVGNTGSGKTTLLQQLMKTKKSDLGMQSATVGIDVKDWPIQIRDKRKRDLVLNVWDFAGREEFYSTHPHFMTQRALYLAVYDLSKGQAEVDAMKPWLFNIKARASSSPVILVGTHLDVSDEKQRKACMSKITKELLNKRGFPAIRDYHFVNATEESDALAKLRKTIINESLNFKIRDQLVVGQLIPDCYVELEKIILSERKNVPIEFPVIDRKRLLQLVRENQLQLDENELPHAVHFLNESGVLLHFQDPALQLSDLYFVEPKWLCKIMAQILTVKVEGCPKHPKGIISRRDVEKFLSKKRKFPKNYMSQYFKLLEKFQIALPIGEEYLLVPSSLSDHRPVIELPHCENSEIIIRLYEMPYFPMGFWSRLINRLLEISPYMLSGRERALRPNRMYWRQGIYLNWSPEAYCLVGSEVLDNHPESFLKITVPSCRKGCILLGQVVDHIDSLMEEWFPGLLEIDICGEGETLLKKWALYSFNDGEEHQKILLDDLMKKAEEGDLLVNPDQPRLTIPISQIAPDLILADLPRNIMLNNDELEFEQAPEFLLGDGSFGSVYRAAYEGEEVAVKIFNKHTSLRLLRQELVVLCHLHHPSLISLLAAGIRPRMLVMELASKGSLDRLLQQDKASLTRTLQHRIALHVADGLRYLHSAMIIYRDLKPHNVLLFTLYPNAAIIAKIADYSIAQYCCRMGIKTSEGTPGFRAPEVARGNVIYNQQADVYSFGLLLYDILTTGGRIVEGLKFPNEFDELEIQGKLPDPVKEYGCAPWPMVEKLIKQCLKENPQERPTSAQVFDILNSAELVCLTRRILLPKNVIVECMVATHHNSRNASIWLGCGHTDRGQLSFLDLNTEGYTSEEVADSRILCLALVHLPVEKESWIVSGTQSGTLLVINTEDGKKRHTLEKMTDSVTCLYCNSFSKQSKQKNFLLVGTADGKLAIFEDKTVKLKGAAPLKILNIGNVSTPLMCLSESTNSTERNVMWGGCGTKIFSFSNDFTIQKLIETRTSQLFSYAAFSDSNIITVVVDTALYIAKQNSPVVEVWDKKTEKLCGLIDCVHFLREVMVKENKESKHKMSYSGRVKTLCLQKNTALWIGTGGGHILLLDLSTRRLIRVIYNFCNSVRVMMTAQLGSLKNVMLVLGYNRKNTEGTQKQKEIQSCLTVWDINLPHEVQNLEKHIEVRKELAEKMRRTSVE
Chain of Serine/threonine-protein kinase PAK 6 (Homo sapiens) (Q9NQU5 whole entry, looked up): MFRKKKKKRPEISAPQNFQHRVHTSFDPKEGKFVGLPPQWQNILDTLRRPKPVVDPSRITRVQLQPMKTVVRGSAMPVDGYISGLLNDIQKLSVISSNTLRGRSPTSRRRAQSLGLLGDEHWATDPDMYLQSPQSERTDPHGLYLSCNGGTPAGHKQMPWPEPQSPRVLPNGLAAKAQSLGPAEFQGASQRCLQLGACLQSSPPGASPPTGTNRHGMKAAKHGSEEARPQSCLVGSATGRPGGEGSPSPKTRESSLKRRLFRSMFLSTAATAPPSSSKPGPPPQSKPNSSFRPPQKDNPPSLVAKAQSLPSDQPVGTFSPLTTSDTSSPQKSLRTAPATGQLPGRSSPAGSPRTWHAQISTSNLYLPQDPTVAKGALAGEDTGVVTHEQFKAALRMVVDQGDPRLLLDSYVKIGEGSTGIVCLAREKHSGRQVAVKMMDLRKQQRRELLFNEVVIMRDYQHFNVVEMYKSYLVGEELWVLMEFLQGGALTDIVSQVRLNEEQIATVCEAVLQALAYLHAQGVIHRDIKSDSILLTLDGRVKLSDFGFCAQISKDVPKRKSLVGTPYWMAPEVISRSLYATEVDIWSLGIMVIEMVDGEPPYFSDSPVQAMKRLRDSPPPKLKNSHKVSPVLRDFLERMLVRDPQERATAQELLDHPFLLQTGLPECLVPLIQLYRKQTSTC

SMILES	residual activity [1]	residual activity (Homo sapiens [2])	inhibition [3]	inhibition [4]	residual activity (Homo sapiens [5])	residual activity [6]	residual activity [7]
CCn1c(-c2nonc2N)nc2cnc(Oc3cccc(NC(=O)c4ccc(OCCN5CCOCC5)cc4)c3)cc21 [GSK-269962A]	24%	50%					
O=S(=O)(c1cccc2cnccc12)N1CCCNCC1 [FASUDIL]			67%	73%	70%	110%	66%
C[C@@H](N)[C@H]1CC[C@H](C(=O)Nc2ccncc2)CC1			11%	73%	105%	96%	69%
CC1=C(C(=O)Nc2cc3cn[nH]c3cc2F)C(c2ccc(C(F)(F)F)cc2)CC(=O)N1 (centres undefined)	131%	49%					
